Converted amounts (≈) assume the structure as drawn.
Columns and labels:
[1] = tested on: Bacillus subtilis; test: Antibacterial activity against Bacillus subtilis at 5 ug/disk after 24 hrs by agar-plate diffusion assay; assay type: functional; conditions: read-out: IZ
Outline: (§1)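 Paper disks loaded with compound (acetone solution), 0.1 to 10 µg/disk, placed on agar plates inoculated with B. subtilis. Incubated 37 °C for 24 h, then read for zones of inhibition. All materials sterilized at 121 °C for 20 min before and after testing.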

[2] = tested on: Bacillus subtilis; test: Antibacterial activity against Bacillus subtilis at 1 ug/disk after 24 hrs by agar-plate diffusion assay; assay type: functional; conditions: read-out: IZ; outline: as §1
[3] = tested on: Bacillus subtilis; test: Antibacterial activity against Bacillus subtilis at 10 ug/disk after 24 hrs by agar-plate diffusion assay; assay type: functional; conditions: read-out: IZ; outline: as §1
[4] = tested on: Bacillus subtilis; test: Antibacterial activity against Bacillus subtilis at 0.1ug/disk after 24 hrs by agar-plate diffusion assay; assay type: functional; conditions: read-out: IZ; outline: as §1
[5] = Cytotoxicity against rat NBT-T2 cells by MTT method; assay type: cell-based
Outline: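 Rat bladder epithelial NBT-T2 cells exposed to compound. Viability read by MTT, and IC50 values derived from it.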

Compound | zone of inhibition at 5 µg/disc [1] | zone of inhibition at 1 µg/disc [2] | zone of inhibition at 10 µg/disc [3] | zone of inhibition at 0.1 µg/disc [4] | IC50 [5]
COc1c(Br)c(Br)cc(Br)c1Oc1cc(Br)cc(Br)c1O | 9 mm | 9 mm | 9 mm | 6 mm | 
COc1ccc(Br)cc1Oc1c(Br)c(Br)cc(Br)c1OC | 0 mm | 0 mm | 0 mm | 0 mm | 
COc1c(Br)cc(Br)cc1Oc1c(O)cc(Br)c(Br)c1Br | 10 mm | 9 mm | 10 mm | 6 mm | 2.8 µg/mL (≈ 4.58 µM)
COc1cc(Br)c(Br)c(Br)c1Oc1cc(Br)cc(Br)c1O | 0 mm | 0 mm | 0 mm | 0 mm | 
COc1c(Br)cc(Br)cc1Oc1c(O)c(Br)c(Br)c(Br)c1Br | 10 mm | 10 mm | 13 mm | 0 mm | > 15 µg/mL
COc1c(Br)cc(Br)cc1Oc1c(Br)c(Br)c(Br)c(Br)c1OC | 0 mm | 0 mm | 0 mm | 0 mm | 
COc1c(Br)cc(Br)cc1Oc1ccc(Br)cc1Br | 0 mm | 0 mm | 0 mm | 0 mm | 
Oc1ccc(Br)cc1Oc1c(O)ccc(Br)c1Br | 16 mm | 13 mm | 18 mm | 7 mm | > 15 µg/mL
COc1c(Br)cc(Br)c(Br)c1Oc1cc(Br)cc(Br)c1O | 10 mm | 7 mm | 13 mm | 6 mm | 
Oc1ccc(Br)cc1Oc1c(O)c(Br)cc(Br)c1Br | 16 mm | 8 mm | 17 mm | 7 mm | > 15 µg/mL
Oc1cc(Br)c(Br)c(Br)c1Oc1cc(Br)cc(Br)c1O | 13 mm | 10 mm | 16 mm | 7 mm | > 15 µg/mL
Oc1c(Br)cc(Br)cc1Oc1c(Br)cc(Br)c(Br)c1O | 8 mm | 7 mm | 10 mm | 0 mm | > 15 µg/mL
COc1ccc(Br)cc1Oc1c(OC)ccc(Br)c1Br | 0 mm | 0 mm | 0 mm | 0 mm | 
Oc1c(Br)cc(Br)cc1Oc1c(O)c(Br)c(Br)c(Br)c1Br | 12 mm | 7 mm | 12 mm | 6 mm | > 15 µg/mL
Brc1cc(Br)c2c(c1)Oc1c(Br)c(Br)c(Br)c(Br)c1O2 | 13 mm | 12 mm | 14 mm | 7 mm | > 15 µg/mL
Oc1ccc(Br)cc1Oc1cc(Br)cc(Br)c1O | 8 mm | 6 mm | 11 mm | 6 mm | > 15 µg/mL
COc1c(Br)c(Br)c(Br)c(Br)c1Oc1cc(Br)cc(Br)c1O | 0 mm | 0 mm | 0 mm | 0 mm | 
COc1c(Br)cc(Br)cc1Oc1c(Br)ccc(Br)c1OC | 0 mm | 0 mm | 0 mm | 0 mm | 
COc1c(Br)cc(Br)cc1Oc1c(Br)cc(Br)c(Br)c1OC | 0 mm | 0 mm | 0 mm | 0 mm | 
Oc1c(Br)cc(Br)cc1Oc1c(Br)ccc(Br)c1O | 20 mm | 13 mm | 20 mm | 7 mm | > 15 µg/mL
Oc1cc(Br)cc(Br)c1Oc1cc(Br)cc(Br)c1O | 16 mm | 0 mm | 18 mm | 0 mm | > 15 µg/mL
Oc1c(Br)cccc1Oc1cc(Br)c(Br)c(Br)c1O | 8 mm | 0 mm | 13 mm | 0 mm | > 15 µg/mL
Oc1ccccc1Oc1c(O)cc(Br)cc1Br | 10 mm | 8 mm | 14 mm | 6 mm | > 15 µg/mL
COc1cc(Br)c(Br)c(Br)c1Oc1cc(Br)cc(Br)c1OC | 0 mm | 0 mm | 0 mm | 0 mm | 
COc1cc(Br)cc(Br)c1Oc1cc(Br)cc(Br)c1OC | 0 mm | 0 mm | 0 mm | 0 mm | 
COc1c(Br)cc(Br)cc1Oc1c(Br)cc(Br)c(Br)c1O | 14 mm | 11 mm | 14 mm | 6 mm | 
Oc1cc(Br)ccc1Oc1cc(Br)cc(Br)c1O | 7 mm | 0 mm | 13 mm | 0 mm | 8.5 µg/mL (≈ 19.4 µM)

From ChEMBL document CHEMBL1142942, “Polybrominated diphenyl ethers from the Indonesian sponge Lamellodysidea herbacea” (J Nat Prod, 2007)
